Entries after “also recorded” stand apart in the source; their conditions may differ. Read-outs that look alike come from different tables or passages of the source. Marks after values point to notes of the source that are not given here.
Assays:
BV-2 cells [1] = assay: Cell metabolism, Alamar Blue; type: cell-based, mouse; settings: 24 h, Alamar Blue (Figure S1B)
Outline: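 Cells exposed 24 h to test compound at 500, 250, 100, 50 or 5 μM, DMSO final up to 0.1% v/v. Resazurin 50 μM in PBS added 3 h before the end. Absorbance read at 570 nm with 620 nm reference. Highest nontoxic concentration chosen from metabolic capacity.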

APP/PS1 male mice [2] = assay: Aβ40 and Aβ42 levels in cortex, hippocampus and plasma; type: in vivo, mouse; settings: 11-month-old APP/PS1 males, 100 mg/kg, 1 month
Outline: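 APP/PS1 and WT littermate males aged 10 months, randomised to groups of n = 5. PBS vehicle or test compound at 100 mg/kg given intranasally for 1 month. At 11 months, Aβ40 and Aβ42 measured in cortex, hippocampus and plasma; plasma Aβ42/Aβ40 ratio derived. Mean ± SEM of five animals.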

N2a-APPswe cells = assay: Nrf2 silencing; type: cell-based, mouse
APP/PS1 female mice [3] = assay: Brain protein levels of 6-month-old females, western blot; type: in vivo, mouse; settings: 50 mg/kg, 1 month
Outline: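 Females received PBS or test compound at 50 mg/kg (APP/PS1 only) intranasally for 1 month. Brain hAPP, BACE1, iNOS, pro-IL-1β, HMOX1 and p44/42 MAPK assessed by western blot, with milk or BSA (phospho) blocking 1 h RT. Mean ± SEM of five animals; one-way ANOVA with Dunnett's or Tukey's test, p < 0.05.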

[4] = system: BV-2 cells exposed to LPS; assay: iNOS and pro-IL-1β protein in LPS-stimulated microglia, western blot; type: cell-based, mouse; settings: BV-2, 250 μM, LPS 50 ng/mL, 24 h
Outline: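 BV-2 cells given test compound at 250 μM, LPS 50 ng/mL added 30 min later, for 24 h. iNOS and pro-IL-1β protein measured by western blot. Mean ± SEM of four independent experiments, relative to untreated control.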

WT and APP/PS1 male mice [5] = assay: Hippocampal gene expression, real-time RT-PCR; type: in vivo, mouse
Outline: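 Hippocampi of 11-month-old WT and APP/PS1 males after 1 month of intranasal PBS or test compound at 100 mg/kg. hAPP, Bace1, Il-1β, Iba1, Trem2, Hmox1, Ppargc1α and Bdnf mRNA measured by real-time RT-PCR.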

[6] = Pharmacokinetics after intranasal administration; type: in vivo, mouse; settings: for Kp: B6C3F1, mouse, inhaled or intranasal, 100 mg/kg; for AUC t / AUCinf: WT mice
Outline: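 WT B6C3F1 mice (25–30 g), acclimatised ≥7 days with food and water ad libitum, given test compound intranasally at 100 mg/kg. Plasma, brain and lung sampled at 5, 15, 30, 60, 120 and 180 min; n = 4. AUCt and AUCinf derived from concentration–time profiles.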

APP/PS1 male mice [7] = assay: Fear conditioning test; type: in vivo, mouse; settings: 100 mg/kg, 1 month
Outline: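 10-month-old males, n = 5 per group, given intranasal PBS or test compound at 100 mg/kg for 1 month. Day 1: paired auditory–shock stimuli, return to cage 1 min after last pair. Day 2: freezing scored 5 min in context A. Day 3: altered context B, freezing scored 3 min, then 3 min with auditory cue.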

[8] = Blood-brain barrier permeability, PAMPA with 2% porcine polar brain lipid; type: in vitro ADME; settings: 150 μg/mL, 16 h, cut-off 2.0 × 10^−6 cm s^−1 (Figure S4)
Outline: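 PAMPA blood–brain barrier model using membranes with 2% (w/v) porcine polar brain lipid. Permeability given as experimental Papp in cm/s. Mean of three independent experiments, each run in duplicate.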

WT and APP/PS1 male mice [9] = assay: Body weight and metabolic parameters of 11-month-old males; type: in vivo, mouse; settings: 1 month
[10] = cited from earlier work; for dose-normalized AUC t in plasma: oral
[11] = system: Aβ40 and Aβ42 peptide levels in N2a-APPswe cells; assay: Aβ40 and Aβ42 peptide levels in N2a cell supernatants; type: cell-based, mouse; settings: 250 μM, 24 h
Outline: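 N2a-wt and N2a-APPswe cells left untreated or exposed to test compound at 250 μM for 24 h. Aβ40 and Aβ42 peptides quantified by ELISA.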

BV-2 cells [12] = assay: Nrf2 silencing; type: cell-based, mouse; settings: BV-2, Iso + LPS
APP/PS1 female mice [13] = assay: Demographic and metabolic parameters of 6-month-old females; type: in vivo, mouse; settings: 6-month-old APP/PS1 females, 50 mg/kg, 1 month
Outline: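 WT and APP/PS1 females given PBS vehicle or test compound at 50 mg/kg (APP/PS1 only) intranasally for 1 month. Recorded body weight, adipose tissue weight, fasting glucose and triglycerides. Mean ± SEM of five to six animals.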

[14] = APP/PS1 + Iso vs APP/PS1, 100 mg/kg, 1 month
[15] = APP/PS1 males, 100 mg/kg, 1 month
[16] = WT and APP/PS1 males, 100 mg/kg, 1 month, not significant

- Kp ([6]; brain and plasma): 0.23
- Kp ([6]; lung and plasma): 6.73
- AUC t ([6]; brain, intranasal 100 mg/kg): 140.87 ^c μg.min/g
- AUCinf ([6]; brain, intranasal 100 mg/kg): 142.15 ^c μg.min/g
- dose-normalized AUC t in plasma ([6]; intranasal 100 mg/kg, mice): 5.99 µg·min/mL/kg
- dose-normalized AUCinf in plasma ([6]; intranasal 100 mg/kg, mice): 6.04 µg·min/mL/kg
- AUC t ([6]; lung, intranasal 100 mg/kg): 4030.85 ^c μg.min/g
- AUCinf ([6]; lung, intranasal 100 mg/kg): 4091.75 ^c μg.min/g
- BBB permeability (PAMPA Papp) [8]: could cross the BBB
SMILES: CC=Cc1ccc(O)c(OC)c1 [Iso, 2‐methoxy‐4‐(prop‐1‐en‐1‐yl) phenol]
- highest nontoxic concentration tested (BV-2 cells [1]): 250 µM
- cortex Aβ40 levels (APP/PS1 male mice [2]): no alterations observed
- cortex Aβ42 levels (APP/PS1 male mice [2]): no alterations observed
- hippocampus Aβ40 levels (APP/PS1 male mice [2]): no alterations observed
- hippocampus Aβ42 levels (APP/PS1 male mice [2]): no alterations observed
- plasma Aβ40 levels (APP/PS1 male mice [2]): decreased
- plasma Aβ42 levels (APP/PS1 male mice [2]): decreased
- plasma Aβ42/Aβ40 ratio (APP/PS1 male mice [2]; not significant): partial increase
- Aβ40 peptide levels (N2a-APPswe cells; not transfected N2a-APPswe, silencing experiment set, 24 h): significantly decreased
- Aβ40 levels in Nrf2-silenced cells (N2a-APPswe cells; siNrf2 + Iso, N2a-APPswe, 36 h after transfection): further decreased
- decrease in brain p44/42 MAPK phosphorylated levels (APP/PS1 female mice [3]; 6-month-old APP/PS1 females): reverted
- increase in brain HMOX1 protein levels (APP/PS1 female mice [3]; 6-month-old APP/PS1 mice, p = 0.068): 1.5 fold
- brain APP protein levels (APP/PS1 female mice [3]; 6-month-old mice): not altered
- LPS-induced iNOS protein levels [4]: reduced
- LPS-induced pro-IL-1β protein levels [4]: reduced
- decrease in Bdnf gene of APP/PS1 mice (WT and APP/PS1 male mice [5]; [14]): reversed
- reduction in Ppargc1α mRNA levels of APP/PS1 mice (WT and APP/PS1 male mice [5]; [14]): reversed
- Iba1 expression in hippocampus (WT and APP/PS1 male mice [5]; [15]): increased
- h-APP gene expression in hippocampus (WT and APP/PS1 male mice [5]; [15]): not affected
- increase in Trem2 gene expression (trend) (WT and APP/PS1 male mice [5]; [15]): 1.6 fold
- reduction of Bace1 mRNA levels (WT and APP/PS1 male mice [5]; Iso-treated 11-month-old animals, 100 mg/kg, not significant): ~ 4 fold
- Bace1 mRNA levels in hippocampus (WT and APP/PS1 male mice [5]; [16]): clear tendency toward a reduction
- Il1β mRNA levels in hippocampus (WT and APP/PS1 male mice [5]; [16]): clear tendency toward a reduction; also recorded: markedly reduced
- Trem2 mRNA levels in hippocampus (WT and APP/PS1 male mice [5]; WT males, 100 mg/kg, 1 month): decreased
- Hmox1 expression in hippocampus (WT and APP/PS1 male mice [5]; both WT and APP/PS1 males, 100 mg/kg, 1 month): increased
- % of freezing, contextual memory (day 2) (APP/PS1 male mice [7]; APP/PS1 males): clear but not significant increase
- associative memory (day 3) (APP/PS1 male mice [7]; males): no differences were detected
- triglycerides (WT and APP/PS1 male mice [9]; 11-month-old APP/PS1 males, 100 mg/kg): reduction
- adipose tissue weight (WT and APP/PS1 male mice [9]; 11-month-old WT and APP/PS1 males, 100 mg/kg): trend toward a decrease
- decrease in body weight (WT and APP/PS1 male mice [9]; 11-month-old males, intranasal 100 mg/kg): < 15%
- alpha half-life distribution time ([10]; after intravenous dosing): 7 to 10 min
- steady-state apparent volume of distribution ([10]; after intravenous dosing): 11 to 25.2 L/kg
- dose-normalized AUCinf in plasma ([10]; intravenous 35 mg/kg, mice): 6.76 µg·min/mL/kg
- dose-normalized AUC t in plasma ([10]; first listed of doses 35, 70 and 140 mg/kg, mice): 1.91 µg·min/mL/kg
- dose-normalized AUC t in plasma ([10]; second listed of doses 35, 70 and 140 mg/kg, mice): 1.68 µg·min/mL/kg
- dose-normalized AUC t in plasma ([10]; third listed of doses 35, 70 and 140 mg/kg, mice): 1.45 µg·min/mL/kg
- Aβ42 peptide levels [11]: no effect was observed
- Aβ40 levels ([11]; vs untreated cells): significantly decreased
- Iso-induced NO decrease in siGAPDH- or siNeg-transfected cells (BV-2 cells [12]): not affected
- Iso-induced NO decrease in siNrf2-transfected cells (BV-2 cells [12]): reversed
- adipose tissue weight (APP/PS1 female mice [13]): did not reduce

Source: PMC13435124 (The FASEB Journal, 2026)
